Data published in ChEMBL document CHEMBL1145575, “Design and synthesis of novel furoquinoline based inhibitors of multiple targets in the PI3K/Akt-mTOR pathway” (Bioorg Med Chem Lett, 2008).
Active and inactive are the calls of the source. No cut-off for these calls is given here.

What was measured:
[1] = molecular target: Phosphatidylinositol 4,5-bisphosphate 3-kinase catalytic subunit alpha isoform (Homo sapiens, UniProt P42336); test: Inhibition of human recombinant PI3K-alpha assessed as formation of PI3P from PI by cell free kinase assay
Sequence of Phosphatidylinositol 4,5-bisphosphate 3-kinase catalytic subunit alpha isoform (P42336 whole entry, canonical isoform): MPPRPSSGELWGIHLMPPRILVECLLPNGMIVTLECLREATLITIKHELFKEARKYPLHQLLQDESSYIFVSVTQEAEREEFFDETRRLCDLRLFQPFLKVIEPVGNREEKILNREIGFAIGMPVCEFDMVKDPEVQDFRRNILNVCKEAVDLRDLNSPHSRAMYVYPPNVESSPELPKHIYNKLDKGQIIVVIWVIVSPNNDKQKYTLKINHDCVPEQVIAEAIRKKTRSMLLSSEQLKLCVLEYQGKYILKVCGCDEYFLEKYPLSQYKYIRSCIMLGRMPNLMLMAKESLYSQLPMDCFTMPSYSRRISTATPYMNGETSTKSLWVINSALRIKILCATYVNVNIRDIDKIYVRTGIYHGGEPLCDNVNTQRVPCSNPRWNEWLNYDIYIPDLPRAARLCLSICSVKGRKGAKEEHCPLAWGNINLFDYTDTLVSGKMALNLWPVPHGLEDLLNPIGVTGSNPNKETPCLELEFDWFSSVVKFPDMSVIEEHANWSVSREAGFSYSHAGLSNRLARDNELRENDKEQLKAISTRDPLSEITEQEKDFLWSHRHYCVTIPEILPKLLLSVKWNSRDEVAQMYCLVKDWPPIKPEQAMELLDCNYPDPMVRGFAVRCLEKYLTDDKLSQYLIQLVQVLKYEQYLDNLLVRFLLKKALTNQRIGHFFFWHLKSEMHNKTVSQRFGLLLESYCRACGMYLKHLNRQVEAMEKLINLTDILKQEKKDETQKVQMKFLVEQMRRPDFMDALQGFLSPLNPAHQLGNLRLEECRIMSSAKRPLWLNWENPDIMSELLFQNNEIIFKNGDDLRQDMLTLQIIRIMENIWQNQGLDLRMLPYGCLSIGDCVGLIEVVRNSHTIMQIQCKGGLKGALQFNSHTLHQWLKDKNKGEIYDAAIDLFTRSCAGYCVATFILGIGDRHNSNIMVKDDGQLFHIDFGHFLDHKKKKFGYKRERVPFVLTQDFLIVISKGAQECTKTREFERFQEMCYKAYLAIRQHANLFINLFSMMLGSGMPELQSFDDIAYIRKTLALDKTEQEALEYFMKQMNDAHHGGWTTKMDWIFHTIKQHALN
Method in brief: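 Cell-free kinase assay with recombinant PI3Kα (p110α). The read-out was PI3P formed from the substrate phosphatidylinositol. An IC50 was derived.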

[2] = molecular target: Serine/threonine-protein kinase mTOR (Homo sapiens) (UniProt P42345); test: Inhibition of mTOR in human H460 cells assessed as p70S6 phosphorylation at Thr 389 upto 30 uM; type: cell-based
Method in brief: (§1)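 Human NSCLC H-460 cells; PI3K activity read as Akt phosphorylation at Ser 473 and mTOR activity as p70S6 kinase phosphorylation at Thr 389. Compounds were screened at 10 µM, and some up to 30 µM. Activity was reported as % inhibition. LY-294002 served as the reference inhibitor at 30 µM.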

[3] = molecular target: T1, Hypoxia inducible factors; HIF-1-alpha, HIF-2-alpha (Homo sapiens, UniProt Q16665+Q99814); test: Inhibition of hypoxia-induced HIF1 activation in human U251HRE cells by cell based reporter gene assay
H460 [4] = test: Inhibition of PI3K in human H460 cells assessed as Akt phosphorylation at Ser 473 at 10 uM; type: cell-based; method in brief: as §1
H460 [5] = test: Inhibition of PI3K in human H460 cells assessed as Akt phosphorylation at 10 uM by Western blot
[6] = molecular target: T1, Hypoxia inducible factors; HIF-1-alpha, HIF-2-alpha; test: Inhibition of HIF1 in human U251HRE cells at 10 uM by Western blot; type: cell-based
Method in brief: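 U251-HRE-Luc cells were induced with DFX for 6 h in the presence of test compound at 10 µM, alongside untreated and DFX-only controls. HIF-1 was assessed by Western blot.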

H460 [7] = test: Inhibition of PI3K in human H460 cells assessed as Akt phosphorylation at 3 uM by Western blot
[8] = molecular target: Hypoxia-inducible factor 1-alpha (Homo sapiens) (UniProt Q16665); test: Inhibition of HIF1alpha
Sequence of Hypoxia-inducible factor 1-alpha (Homo sapiens) (Q16665 whole entry, looked up): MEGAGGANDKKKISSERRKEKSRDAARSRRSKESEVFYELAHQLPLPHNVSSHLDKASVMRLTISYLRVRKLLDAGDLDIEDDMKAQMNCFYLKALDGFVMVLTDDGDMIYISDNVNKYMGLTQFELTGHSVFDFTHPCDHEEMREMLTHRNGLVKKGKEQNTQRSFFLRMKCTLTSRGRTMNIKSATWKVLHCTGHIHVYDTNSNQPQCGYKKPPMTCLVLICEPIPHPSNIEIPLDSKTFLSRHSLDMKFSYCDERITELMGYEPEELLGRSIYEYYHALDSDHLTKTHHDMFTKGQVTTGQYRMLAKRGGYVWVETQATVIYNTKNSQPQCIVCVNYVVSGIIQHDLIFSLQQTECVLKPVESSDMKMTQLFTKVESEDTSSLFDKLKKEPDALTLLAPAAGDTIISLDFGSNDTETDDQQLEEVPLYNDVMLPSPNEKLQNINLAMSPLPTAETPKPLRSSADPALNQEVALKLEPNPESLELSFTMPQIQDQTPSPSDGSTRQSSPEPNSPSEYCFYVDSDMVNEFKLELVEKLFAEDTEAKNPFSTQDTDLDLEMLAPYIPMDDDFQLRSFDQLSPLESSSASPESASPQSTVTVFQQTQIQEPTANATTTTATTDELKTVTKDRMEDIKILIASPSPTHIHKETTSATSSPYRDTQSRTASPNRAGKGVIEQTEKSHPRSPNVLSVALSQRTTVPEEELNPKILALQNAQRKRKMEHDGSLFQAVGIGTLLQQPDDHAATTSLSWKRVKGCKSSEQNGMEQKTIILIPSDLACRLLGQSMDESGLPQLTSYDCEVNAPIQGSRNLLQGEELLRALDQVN
Method in brief: (§2)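 HRE-driven cell-based reporter gene assay of HIF-1 activation. Activation was induced by hypoxia (1% O2, 94% N2, 5% CO2) or by DFX. Compounds were tested up to 30 µM and an IC50 was derived. YC-1 served as the reference inhibitor.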

[9] = molecular target: Serine/threonine-protein kinase mTOR (Homo sapiens) (UniProt P42345); test: Inhibition of mTOR in human H460 cells assessed as 4E-BP1 phosphorylation at 3 uM by Western blot; type: cell-based
Method in brief: (§3)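 H460 cells were stimulated with 20% FCS in the presence of test compound at 3 or 10 µM, alongside untreated and FCS-only controls. Phosphorylation was assessed by Western blot.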

[10] = molecular target: Serine/threonine-protein kinase mTOR (Homo sapiens) (UniProt P42345); test: Inhibition of mTOR in human H460 cells assessed as p70S6 phosphorylation at Thr 389 at 10 uM; type: cell-based; method in brief: as §1
[11] = molecular target: Serine/threonine-protein kinase mTOR (Homo sapiens) (UniProt P42345); test: Inhibition of mTOR in human H460 cells assessed as 4E-BP1 phosphorylation at 10 uM by Western blot; type: cell-based; method in brief: as §3
H460 [12] = test: Inhibition of PI3K in human H460 cells assessed as Akt phosphorylation at Ser 473 upto 30 uM; type: cell-based; method in brief: as §1
[13] = molecular target: Hypoxia-inducible factor 1-alpha (Homo sapiens) (UniProt Q16665); test: Inhibition of HIF1-alpha at 30 uM; method in brief: as §2

Row | Structure (SMILES) | Activity [1] | Activity [2] | Activity [3] | inhibition (H460 [4]) | Activity (H460 [12]) | also measured
1 | COc1ccc2c(Sc3ccc([N+](=O)[O-])cc3)c3ccoc3nc2c1 |  |  |  | 48% |  | IC50 [1]: 4 µM; Activity (H460 [5]): Active; Activity [6]: Active; Activity (H460 [7]): Active; IC50 [3]: 3 µM; Activity [8]: Active; Activity [9]: Active; inhibition [10]: 49%; Activity [11]: Active
2 | COc1ccc2c(Sc3ccc(C(=O)O)cc3)c3ccoc3nc2c1 | inactive | inactive | inactive |  | inactive | Activity [8]: inactive
3 | COc1cc2nc3occc3c(Sc3ccc([N+](=O)[O-])cc3)c2cc1OC | inactive | inactive | inactive |  | inactive | 
4 | COc1ccc2c(Sc3ccc(C#N)cc3)c3ccoc3nc2c1 | inactive | inactive | inactive |  | inactive | Activity [8]: inactive
5 | O=c1cc(N2CCOCC2)oc2c(-c3ccccc3)cccc12 |  |  |  |  |  | inhibition [2]: 45%; inhibition (H460 [12]): 40%
6 | COc1ccc2c(-n3ccnc3)c3ccoc3nc2c1 | inactive | inactive | inactive | 64% |  | 
7 | COc1cc2nc3occc3c(-n3ccnc3)c2cc1OC | inactive | inactive | inactive | 64% |  | 
8 | COc1ccc2c(Oc3cccc([N+](=O)[O-])c3)c3ccoc3nc2c1 | inactive | inactive | inactive | 43% |  | 
9 | O=[N+]([O-])c1ccc(Oc2c3cc4c(cc3nc3occc23)OCO4)cc1 | inactive |  | inactive |  | inactive | inhibition [10]: 47%
10 | COc1ccc2c(Nc3ccc(C(C)=O)cc3)c3ccoc3nc2c1 | inactive |  | inactive |  | inactive | inhibition [10]: 53%
11 | Fc1ccc(Oc2c3cc4c(cc3nc3occc23)OCO4)cc1 | inactive | inactive | inactive | 45% |  | 
12 | COc1cc2nc3occc3c(-n3cnc([N+](=O)[O-])c3)c2cc1OC | inactive | inactive | inactive | 58% |  | 

The next lines start with results.

Row | Activity [1] | Activity [2] | Activity [3] | Structure (SMILES) | inhibition (H460 [4]) | Activity (H460 [12]) | also measured
13 | inactive | inactive | inactive | O=[N+]([O-])c1cn(-c2c3cc4c(cc3nc3occc23)OCO4)cn1 | 57% |  | 
14 |  | inactive |  | COc1ccc2c(OC)c3ccoc3nc2c1 |  | inactive | Activity [13]: inactive
15 | inactive |  | inactive | O=[N+]([O-])c1ccc(Sc2c3cc4c(cc3nc3occc23)OCO4)cc1 |  | inactive | inhibition [10]: 44%
16 | inactive | inactive | inactive | COc1ccc2c(Sc3ccc(Br)cc3)c3ccoc3nc2c1 |  | inactive | Activity [8]: inactive
17 | inactive | inactive | inactive | COc1ccc2c(N3CCN(C(C)=O)CC3)c3ccoc3nc2c1 | 58% |  | 
18 | inactive | inactive | inactive | N#Cc1ccc(Oc2c3cc4c(cc3nc3occc23)OCO4)cc1 | 58% |  | 
19 | inactive |  | inactive | c1cn(-c2c3cc4c(cc3nc3occc23)OCO4)cn1 | 40% |  | inhibition [10]: 45%
20 | inactive |  | inactive | c1cncc(Oc2c3cc4c(cc3nc3occc23)OCO4)c1 |  | inactive | inhibition [10]: 51%
21 | inactive | inactive | inactive | COc1ccc2c(Oc3cccnc3)c3ccoc3nc2c1 | 67% |  | 
22 | inactive | inactive | inactive | COc1ccc2c([S+]([O-])c3ccc([N+](=O)[O-])cc3)c3ccoc3nc2c1 (centres undefined) |  | inactive | Activity [8]: inactive
23 | inactive | inactive | inactive | COc1cc2nc3occc3c(Oc3cccnc3)c2cc1OC | 43% |  | 
